Laboratory results as given in ChEMBL document CHEMBL1129428 (J Med Chem, 1996).

What was measured:
Mus musculus [1] = assay: Anticonvulsant activity after intraperitoneal injection into mice by using MES screen test after 0.5 hr; type: functional
Mus musculus [2] = assay: Anticonvulsant activity after intraperitoneal injection into mice measured in a maximal electroshock scree (MES) screen; type: functional
Mus musculus [3] = assay: Anticonvulsant activity after intraperitoneal injection into mice by using toxicity screen test after 0.5 hr; type: organism-based; settings: in vivo, ip
Mus musculus [4] = assay: Compound was tested for toxicity after intraperitoneal injection into mice by using toxicity screen test after 4 hr; type: organism-based; settings: in vivo, ip
Summary of the method: (§1)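 Mice injected intraperitoneally at 30, 100 and 300 mg/kg and examined 0.5 and 4 h afterwards. Each entry is the minimum dose giving activity (MES protection, scPTZ protection, or rotorod failure for neurotoxicity) in half or more of the mice. Activity is called absent if nothing occurs at 300 mg/kg.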

Mus musculus [5] = assay: Compound was tested for anticonvulsant activity after intraperitoneal injection into mice by using MES screen test after 2 hr; type: functional; settings: ip
Summary of the method: (§2)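 Quantitative intraperitoneal mouse testing in the MES, scPTZ or rotorod neurotoxicity screens at the peak time given for each compound (0.25–2 h). ED50 or TD50 reported in mg/kg with 95% CI and slope (SE).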

Mus musculus [6] = assay: Compound was tested for anticonvulsant activity after intraperitoneal injection into mice by using scPTZ screen test after 2 hr; type: functional; settings: ip; summary of the method: as §2
[7] = Compound was tested for toxicity after intraperitoneal injection into mice by using neurotoxicity screen test after 1 hr; type: organism-based; settings: mouse, in vivo, ip; summary of the method: as §2
Rattus norvegicus [8] = assay: Compound was tested for anticonvulsant activity after Oral Administration into Rats by using MES screen test after 0.25h,dose 12.50 mg/kg; number of rats out of four which were protected; type: functional; settings: dose 12.5 mg/kg
Summary of the method: (§3)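 Rats received the compound orally. […] Rats were tested in the MES screen at 0.25, 0.5, 1, 2 and 4 h. Each value is the number of rats protected out of 4. The test followed NINDS procedures.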

Rattus norvegicus [9] = assay: Compound was tested for anticonvulsant activity after Oral Administration into Rats by using MES screen test after 4h,dose 12.50 mg/kg; number of rats out of four which were protected; type: functional; settings: dose 12.5 mg/kg; summary of the method: as §3
Rattus norvegicus [10] = assay: Compound was tested for anticonvulsant activity after Oral Administration into Rats by using MES screen test after 0.5h,dose 12.50 mg/kg; number of rats out of four which were protected; type: functional; settings: dose 12.5 mg/kg; summary of the method: as §3
Rattus norvegicus [11] = assay: Compound was tested for anticonvulsant activity after Oral Administration into Rats by using MES screen test after 1h,dose 12.50 mg/kg; number of rats out of four which were protected; type: functional; settings: dose 12.5 mg/kg; summary of the method: as §3
Rattus norvegicus [12] = assay: Compound was tested for anticonvulsant activity after Oral Administration into Rats by using MES screen test after 2h,dose 12.50 mg/kg; number of rats out of four which were protected; type: functional; settings: dose 12.5 mg/kg; summary of the method: as §3
Rattus norvegicus [13] = assay: Compound was tested for anticonvulsant activity after Oral Administration into rat by using MES screen test after 4 hr; type: functional
Summary of the method: (§4)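 Rats dosed orally, typically at 50 mg/kg first, then mostly 12.5 mg/kg (some compounds at 30 mg/kg), and tested by maximal electroshock. Four rats per compound, scored at 0.25, 0.5, 1, 2 and 4 h as the number of rats protected out of 4.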

[14] = Compound was tested for toxicity after oral administration in rat by using neurotoxicity screen test after 2 hr; type: organism-based; settings: in vivo
Summary of the method: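 Rat neurotoxicity after oral dosing, observed at 0.25, 0.5, 1, 2, 4, 6, 8 and 24 h (8 h omitted for one compound).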

Mus musculus [15] = assay: Anticonvulsant activity after intraperitoneal injection into mice by using scPTZ screen after 0.5 hr; type: functional
Rattus norvegicus [16] = assay: Compound was tested for anticonvulsant activity after Oral Administration into Rats by using MES screen test after 4h,dose 30 mg/kg; number of rats out of four which were protected; type: functional; summary of the method: as §3
Rattus norvegicus [17] = assay: Compound was tested for anticonvulsant activity after Oral Administration into Rats by using MES screen test after 0.25h,dose 30 mg/kg; No activity was demonstarted; type: functional, organism-based; design: dose 30 mg/kg; summary of the method: as §3
Rattus norvegicus [18] = assay: Compound was tested for anticonvulsant activity after Oral Administration into Rats by using MES screen test after 2h,dose 30 mg/kg; number of rats out of four which were protected; type: functional; summary of the method: as §3
Rattus norvegicus [19] = assay: Compound was tested for anticonvulsant activity after Oral Administration into Rats by using MES screen test after 0.5h,dose 30 mg/kg; number of rats out of four which were protected; type: functional; summary of the method: as §3
Rattus norvegicus [20] = assay: Compound was tested for anticonvulsant activity after Oral Administration into Rats by using MES screen test after 1h,dose 30 mg/kg; number of rats out of four which were protected; type: functional; summary of the method: as §3
Rattus norvegicus [21] = assay: Compound was tested for anticonvulsant activity after Oral Administration into rat by using MES screen test after 1 hr; type: functional; summary of the method: as §4
[22] = Partition coefficient (logP); type: physicochemical; settings: octanol/water
Summary of the method: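 Partition between 1-octanol and buffer at pH 7.4, with solutions prepared in 1-octanol before buffer is added. Quantified by UV, using λmax and ε values measured in 1-octanol.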

Rattus norvegicus [23] = assay: Compound was tested for anticonvulsant activity after Oral Administration into Rats by using MES screen test after 4h,dose 50 mg/kg; No activity was demonstarted; type: functional, organism-based; design: dose 50 mg/kg; summary of the method: as §3
Rattus norvegicus [24] = assay: Compound was tested for anticonvulsant activity after Oral Administration into Rats by using MES screen test after 2h,dose 50 mg/kg; No activity was demonstarted; type: functional, organism-based; design: dose 50 mg/kg; summary of the method: as §3
Rattus norvegicus [25] = assay: Compound was tested for anticonvulsant activity after Oral Administration into Rats by using MES screen test after 0.25h,dose 50 mg/kg; No activity was demonstarted; type: functional, organism-based; design: dose 50 mg/kg; summary of the method: as §3
Rattus norvegicus [26] = assay: Compound was tested for anticonvulsant activity after Oral Administration into Rats by using MES screen test after 0.5h,dose 50 mg/kg; No activity was demonstarted; type: functional, organism-based; design: dose 50 mg/kg; summary of the method: as §3
Rattus norvegicus [27] = assay: Compound was tested for anticonvulsant activity after Oral Administration into Rats by using MES screen test after 1h,dose 50 mg/kg; No activity was demonstarted; type: functional, organism-based; design: dose 50 mg/kg; summary of the method: as §3
Mus musculus [28] = assay: Anticonvulsant activity after intraperitoneal injection into mice by using scPTZ screen test after 4 hr; type: functional
Rattus norvegicus [29] = assay: Compound was tested for anticonvulsant activity after Oral Administration into Rats by using MES screen test after 4h,dose 30 mg/kg; No activity was demonstarted; type: functional, organism-based; design: dose 30 mg/kg; summary of the method: as §3
Rattus norvegicus [30] = assay: Compound was tested for anticonvulsant activity after Oral Administration into Rats by using MES screen test after 2h,dose 30 mg/kg; No activity was demonstarted; type: functional, organism-based; design: dose 30 mg/kg; summary of the method: as §3
Rattus norvegicus [31] = assay: Compound was tested for anticonvulsant activity after Oral Administration into Rats by using MES screen test after 0.5h,dose 30 mg/kg; No activity was demonstarted; type: functional, organism-based; design: dose 30 mg/kg; summary of the method: as §3
Rattus norvegicus [32] = assay: Compound was tested for anticonvulsant activity after Oral Administration into Rats by using MES screen test after 1h,dose 30 mg/kg; No activity was demonstarted; type: functional, organism-based; design: dose 30 mg/kg; summary of the method: as §3
Mus musculus [33] = assay: Toxicity after intraperitoneal injection into mice by using toxicity screen test after 0.5 hr; type: organism-based; settings: in vivo, ip; summary of the method: as §1
Rattus norvegicus [34] = assay: Compound was tested for anticonvulsant activity after Oral Administration into Rats by using MES screen test after 4h,dose 12.5 mg/kg; number of rats out of four which were protected; type: functional; summary of the method: as §3
Rattus norvegicus [35] = assay: Compound was tested for anticonvulsant activity after Oral Administration into Rats by using MES screen test after 0.25h,dose 12.5 mg/kg; number of rats out of four which were protected; type: functional; summary of the method: as §3
Rattus norvegicus [36] = assay: Anticonvulsant activity after oral administration into rats; type: functional; design: concentration or dose not given beside the values
Rattus norvegicus [37] = assay: Compound was tested for anticonvulsant activity after Oral Administration into Rats by using MES screen test after 1h,dose 12.5 mg/kg; number of rats out of four which were protected; type: functional; summary of the method: as §3
Rattus norvegicus [38] = assay: Compound was tested for anticonvulsant activity after Oral Administration into rat by using MES screen test after 0.5 hr; type: functional; summary of the method: as §4
[39] = Protection index = TD50/ED50 (MES); type: ADME, organism-based; settings: rat, in vivo; read-out: PI
Rattus norvegicus [40] = assay: Compound was tested for anticonvulsant activity after Oral Administration into Rats by using MES screen test after 2h,dose 12.5 mg/kg; number of rats out of four which were protected; type: functional; summary of the method: as §3
Rattus norvegicus [41] = assay: Compound was tested for anticonvulsant activity after Oral Administration into Rats by using MES screen test after 0.25h,dose 30 mg/kg; number of rats out of four which were protected; type: functional; summary of the method: as §3

logP [22] | SMILES | Dose (Mus musculus [1]) [mg/kg] | Dose (Mus musculus [2]) [mg/kg] | Dose (Mus musculus [4]) [mg/kg] | TD50 at 2 h [14] [mg/kg] | Dose (Mus musculus [15]) [mg/kg] | Activity (Rattus norvegicus [17]) | Activity (Rattus norvegicus [18]) | Activity (Rattus norvegicus [19]) | Activity (Rattus norvegicus [20]) | Dose (Mus musculus [28]) [mg/kg] | Activity (Rattus norvegicus [29]) | Dose (Mus musculus [33]) [mg/kg] | ED50 (Rattus norvegicus [38]) [mg/kg] | other results
 | NC(=O)N/N=C/c1ccc(Oc2ccc(Cl)cc2F)cc1 | 30 | 30 | 30 | > 90 |  |  |  |  |  |  |  |  |  | Dose (Mus musculus [3]): 100 mg/kg; ED50 (Mus musculus [5]): 3.31 mg/kg; ED50 (Mus musculus [6]): > 45 mg/kg; TD50 at 1 h [7]: 36.3 mg/kg; Activity (Rattus norvegicus [8]): 2; Activity (Rattus norvegicus [9]): 4; Activity (Rattus norvegicus [10]): 4; Activity (Rattus norvegicus [11]): 4; Activity (Rattus norvegicus [12]): 4; ED50 (Rattus norvegicus [13]): 1.13 mg/kg
 | C/C(=N/NC(N)=O)c1ccc(Sc2ccccc2)cc1 | 100 | 100 |  |  | 300 | No activity | 4 | 4 | 4 |  |  |  |  | Activity (Rattus norvegicus [16]): 4; ED50 (Rattus norvegicus [21]): 16.6 mg/kg
2.07 | NC(=O)N/N=C\c1cccc(Oc2ccccc2)c1 |  | 300 |  |  |  |  |  |  |  |  |  |  |  | Activity (Rattus norvegicus [23]): No activity; Activity (Rattus norvegicus [24]): No activity; Activity (Rattus norvegicus [25]): No activity; Activity (Rattus norvegicus [26]): No activity; Activity (Rattus norvegicus [27]): No activity
2.06 | NNC(=O)N/N=C/c1ccc(Oc2ccc(F)cc2)cc1 | 300 | 100 | 300 |  |  | No activity |  |  |  | 300 | No activity |  |  | Activity (Rattus norvegicus [30]): No activity; Activity (Rattus norvegicus [31]): No activity; Activity (Rattus norvegicus [32]): No activity
1.96 | CC(=O)N/N=C/c1ccc(Oc2ccc(F)cc2)cc1 | 30 | 30 | 100 | > 125 | 100 |  |  |  |  | 100 |  | 100 | 18.7 | Activity (Rattus norvegicus [34]): 1; Activity (Rattus norvegicus [35]): 1; Activity (Rattus norvegicus [36]): 4; Activity (Rattus norvegicus [37]): 2; selectivity ratio [39]: > 6.7; Activity (Rattus norvegicus [40]): 2
 | CC/C(=N/NC(N)=O)c1ccc(Oc2ccccc2)cc1 | 30 | 100 | 100 |  |  |  | 3 | 4 | 3 |  | No activity | 100 | 23.1 | Activity (Rattus norvegicus [41]): 1
